Wee1 degr inh = Wee1 degradation inhibitors, primary screen, cell-based, HeLa, Wee1K328M-luciferase, luminescence | HeLa Luc-Wee1K328M stability; 100% = proteasome inhibitor MG132 effect | 220,000 tested, 1.2% active | Wee1-like protein kinase (Homo sapiens), P30291 | reporter increase, % at 5 µM;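 active = activation above the mean of all tested compounds plus 3 SD, set per screening run, cut at about 8.8% in these data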;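 note: cells exposed to compound for 20 h before luminescence read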
Target sequence (P30291 whole entry K328M): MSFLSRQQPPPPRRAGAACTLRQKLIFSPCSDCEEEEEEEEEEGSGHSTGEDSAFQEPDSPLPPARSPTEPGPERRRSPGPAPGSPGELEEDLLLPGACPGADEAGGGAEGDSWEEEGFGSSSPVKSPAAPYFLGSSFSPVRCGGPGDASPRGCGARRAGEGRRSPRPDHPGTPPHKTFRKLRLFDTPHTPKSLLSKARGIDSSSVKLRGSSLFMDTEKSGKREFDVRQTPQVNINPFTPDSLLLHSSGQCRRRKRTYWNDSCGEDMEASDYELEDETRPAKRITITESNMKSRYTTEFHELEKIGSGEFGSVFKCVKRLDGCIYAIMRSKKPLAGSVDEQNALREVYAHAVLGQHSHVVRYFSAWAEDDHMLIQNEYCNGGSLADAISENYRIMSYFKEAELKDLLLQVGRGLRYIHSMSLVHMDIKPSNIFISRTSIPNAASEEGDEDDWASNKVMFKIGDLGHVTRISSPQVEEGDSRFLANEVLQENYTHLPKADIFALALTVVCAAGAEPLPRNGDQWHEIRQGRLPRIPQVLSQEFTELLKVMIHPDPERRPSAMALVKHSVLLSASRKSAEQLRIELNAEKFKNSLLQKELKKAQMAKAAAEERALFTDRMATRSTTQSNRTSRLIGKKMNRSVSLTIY
Efa HMGR inh = inhibitors of E. faecalis class II HMGR, primary screen, biochemical, Enterococcus faecalis | 190,000 tested, 0.41% active | HMG-CoA reductase (Enterococcus faecalis, mvaE) | purified E. faecalis HMGR, NADPH absorbance 340 nm kinetic | AID 1066, 2008 | inhibition, % at 10 µM;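 active = inhibition above a set limit, the median over all tested compounds plus 3 SD, cut at about 9.5% in these data; inconclusive = no clear call, values can overlap the other calls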;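 note: enzyme runs in reverse so mevalonate oxidation gives rising NADPH absorbance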
Runt-CBFb FRET = inhibitors of RUNX1 Runt–CBFb binding, primary screen, biochemical, FRET, Cerulean-Runt, Venus-CBFb, uHTS. inhibition, % at 20 µM. Cerulean-Runt/Venus-CBFb FRET ratio 530/480, 1 h. 220,000 tested, 0.46% active;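 active = inhibition over about 50% at 20 µM in the single-dose screen, limit read from the data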
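Doses: 20 µM compound in 1% DMSO | Material: Cerulean-labeled Runt domain protein | Amount: Each fluorescent fusion protein 100 nM | Schedule: Two 1 h room-temperature incubations shielded from light | Measured by: FRET fluorescence | Evaluation: Loss of energy transfer signal | Controls: Unlabeled CBFb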
Runt-SMMHC FRET = inhibitors of RUNX1 Runt–CBFb-SMMHC binding, primary screen, biochemical, FRET, Cerulean-Runt, Venus-CBFb-SMMHC, uHTS; 220,000 tested, 0.74% active; inhibition, % at 20 µM; Runt-related transcription factor 1 (Homo sapiens) + Core-binding factor subunit beta …; Cerulean-Runt/Venus-CBFb-SMMHC FRET ratio 530/480, 1 h;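 active = mean inhibition across duplicate retests at 20 µM reaching about 50%, limit read from the data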;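 note: inhibitors lower the FRET ratio by blocking Runt binding to CBFb-SMMHC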
RanGTP-Imp inh = inhibitors of RanGTP-importin-beta interaction, primary screen, biochemical, FRET, CFP-Ran, YFP-importin-beta, homogeneous; inhibition, % (no concentration beside the values); AID 2216, 2009; 300,000 tested, 1.1% active; cell-free CFP-Ran/YFP-importin-beta FRET ratio; Ran GTPase (GTP-bound) - importin-beta complex;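 active = more than half of the replicate wells show a fall in the fluorescence ratio signal beyond about 16%, limit read from the data, passing the limit was not always enough; inconclusive = exactly half of the replicate wells pass the set limit; inactive = fewer than half of replicates pass the limit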
PHOSPHO1 inh = PubChem AID 1565 | 290,000 tested, 1.1% active | Phosphoethanolamine/phosphocholine phosphatase (Homo sapiens), Q8TCT1 | inhibition, % at 13.3 µM | recombinant PHOSPHO1, absorbance phosphatase assay; in the data active = inhibition above about 60%
Hits are given with their value; i = inactive; ? = inconclusive; nt = no result shown. Shown are actives, neighbours in structure and some others; about 3.4% of the full set was active somewhere.

SMILES | Wee1 degr inh | Efa HMGR inh | Runt-CBFb FRET | Runt-SMMHC FRET | RanGTP-Imp inh | PHOSPHO1 inh
CCOC(=O)C1=C(CSc2nc3c(cc2C#N)CN(C)CC3)OC(N)=C(C#N)C1c1ccccc1 (centres undefined) | i | i | i | 104 | 32 | 98
N#Cc1ccc(NC(=O)c2cc(S(=O)(=O)N3CCOCC3)ccc2N2CCCC2)cc1 | nt | nt | nt | nt | i | nt
Cn1c(O)c(/C=C2\C=NN=C2c2ccccc2)sc1=S | 9.6 | nt | i | i | i | i
COc1ccc(CNC(=O)C2CCN(S(=O)(=O)c3ccc4nc5c(c(C(=O)O)c4c3)CC(C)CC5)CC2)cc1 (centres undefined) | nt | nt | nt | nt | i | i
Cn1c2ccccc2c(=O)c2ccc(-c3ccc4c(c3)OCO4)cc21 | nt | nt | nt | nt | 49 | i
O=[N+]([O-])c1ccc(/C([O-])=C(/C(=S)NCc2ccco2)[n+]2ccccc2)cc1 | i | i | i | i | i | i
O=C(CN1C(=O)NC2(CCCCC2)C1=O)Oc1ccc2c(C(F)(F)F)cc(=O)oc2c1 | nt | nt | nt | nt | 33 | nt
O=C(CN1C(=O)COc2ccc(S(=O)(=O)N3CCOCC3)cc21)Nc1cccc(Cl)c1 | nt | nt | nt | nt | i | i
CCOc1nc(NCCO)nc(Nc2ccccc2F)n1 | i | i | i | i | ? | i
COc1ccc(C(=O)Nc2cccc(C(=O)N3CCCCC3)c2)cc1 | nt | nt | nt | nt | i | 66
CC(=O)Nc1ccc(C(=O)OCCCOC(=O)c2ccc(NC(C)=O)cc2)cc1 | nt | nt | nt | nt | i | i
CN1OCC(S(=O)(=O)c2ccccc2)C1c1ccccc1 (centres undefined) | i | i | i | i | 35.3 | i
CCOc1ccc(S(=O)(=O)N2CCOCC2)cc1NC(=O)c1ccc(N2CCCC2=O)cc1 | nt | nt | nt | nt | i | nt
C/C(=N\NC=O)c1ccncc1 | i | i | i | i | i | i
N#CC(C#N)=C1C=CC=CN1/C(=C\c1ccccc1)C(=O)c1cccs1 | i | i | i | i | 28 | i
COc1ccc(CC(=O)NNS(=O)(=O)c2ccccc2[N+](=O)[O-])cc1 | nt | nt | nt | nt | i | i
COc1c(F)c(F)c(C(=O)Nc2ccc(-c3nc4ccccc4[nH]3)cc2)c(F)c1F | 10.0 | i | i | i | i | i
COc1ccccc1NC(=S)NNC(=O)c1nn(C)cc1Cl | i | i | i | i | i | 72
CCn1c(=O)cc(SCC(=O)N2CCN(c3ccccc3OC)CC2)c2ccccc21 | i | i | i | i | i | 62.6
Cc1ccc(-n2nc3c(c2NC(=O)C(C)(C)C)CSC3)c(C)c1 | i | i | i | i | i | 88
Cc1cc(/C=C2\SC(=S)NC2=O)c(C)n1-c1ccc(O)cc1 | i | nt | i | i | 23.5 | i
CC(C)C(NC(=O)c1ccc2c(c1)OCO2)C(=O)N/N=C\c1ccco1 (centres undefined) | i | i | i | i | i | 65
CCOC(=O)C1CCN(Cc2cccc(OCc3ccccc3)c2)CC1 | nt | nt | nt | nt | i | i
O=C(O)CN(CCc1ccccc1)S(=O)(=O)c1ccccc1 | nt | nt | nt | nt | i | i
CCC(C)(C)n1nnnc1C(c1ccc2ncccc2c1)N1CCN(c2nc3ccccc3s2)CC1 (centres undefined) | i | i | i | i | i | i
SMILES | Wee1 degr inh | Efa HMGR inh | Runt-CBFb FRET | Runt-SMMHC FRET | RanGTP-Imp inh | PHOSPHO1 inh
COc1cccc(-c2nnc(SCc3ccc(C#N)cc3)n2Cc2ccco2)c1 | i | i | i | i | i | 65.4
Cc1ccc(NCC(=O)c2ccc([N+](=O)[O-])cc2)cc1 | 9.4 | i | i | i | i | i
COc1ccc(Nc2nc(N)nc(CSc3nc(C)cc(C)n3)n2)cc1 | i | i | i | i | nt | 60.1
CCc1cc(-c2n[nH]c(=S)n2Cc2ccccc2)cs1 | i | i | i | i | i | 92.4
CCOC(=O)N1CCN(C2OC(=O)c3ccccc32)CC1 (centres undefined) | 9.7 | i | i | i | i | i
Cc1cccc(NC(=S)N2CCCCC2c2cccnc2)c1C (centres undefined) | i | nt | i | i | i | i
CC(=O)O[C@H]1C[C@@]2(O)[C@@H](OC(=O)c3ccccc3)C3[C@@](C)([C@@H](O)C[C@H]4OC[C@@]34OC(C)=O)[C@@H](O)[C@H](OC(C)=O)C(=C1C)C2(C)C (some centres undefined) | nt | nt | nt | nt | i | i
Cc1ccc(C)n1-c1ccccc1N1CCCCC1 | i | i | i | i | i | 63
Cc1ccccc1OCCn1cc(/C=C(\C#N)C(=O)NCc2ccco2)c2ccccc21 | i | i | i | 63 | i | i
CC(C)Cn1c(CCNC(=O)c2ccco2)nc2ccccc21 | nt | nt | nt | nt | i | i
CCn1c(=O)cc(SCC(=O)Nc2ccc(Cl)cc2)c2ccccc21 | i | i | i | i | 63.5 | i
Cc1cc(Cl)cc(Cl)c1OCCN1CCCC1 | nt | nt | nt | nt | i | i
O=C(CC(Cc1ccccc1)C(=O)O)Nc1ccc(Cl)c(Cl)c1 (centres undefined) | nt | nt | nt | nt | i | i
c1ccc2c(c1)ncn2Cc1nnc2sc(-c3ccncc3)nn12 | i | i | i | i | i | i
CN1/C(=C/C(=O)c2cccs2)Sc2ccccc21 | i | i | i | 82.9 | i | i
Cc1cc(NC(=O)c2cc3n(n2)C(C(F)(F)F)CC(c2ccco2)N3)no1 (centres undefined) | 9.9 | i | i | i | i | i
CC(=O)Nc1ccc(SCC(=O)Nc2ccc(Cl)cn2)cc1 | i | i | i | i | i | i
CCCNC(=O)Cn1sc2nc(C)cc(C)c2c1=O | i | nt | i | 60 | i | i
CSc1cccc(CN2CCC(n3nccc3NC(=O)C3CC3)CC2)c1 | nt | nt | nt | nt | i | 63.6
CN1CCc2c(sc3nc(SCC(=O)NCc4ccco4)n(-c4ccccc4)c(=O)c23)C1 | nt | nt | nt | nt | 25.4 | i
O=C1CN(c2nc(-c3ccccc3)c3cc(Cl)ccc3n2)c2ccccc2N1 | i | i | i | i | i | i
CN1CCN(C(=O)c2cc3nc(-c4ccc(Cl)cc4)cc(C(F)(F)F)n3n2)CC1 | i | i | i | i | i | i
Cc1ccc(N2C=Nc3ccc(C)c4nc(C)cc2c34)cc1 | i | i | 52 | 60 | 99 | i
CSc1ccccc1NC(=O)CN(C)C(=O)c1ccc2c(c1)OCCO2 | nt | nt | nt | nt | i | i

Source: PubChem BioAssay (several laboratories)
